IC50 data for nine compounds are collected here from ChEMBL document CHEMBL2034956, “Bioactive diterpenes from Callicarpa longissima” (J Nat Prod, 2012).

Broadly, the IC50 is the point on the concentration scale where inhibition reaches its midpoint.

SMILES strings stand for the structures. Values after ≈ are worked out from the molar mass of the structure shown.

Common to all, as to format: functional, cell-based
Assay [1] concerns PC-3. The assay is described as follows: Antiproliferative activity against human PC3 cells after 48 hrs by SRB assay. The conditions noted are these: PC-3, 48 h. The method, boiled down: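 Cells seeded in RPMI 1640 with 5% fetal bovine serum at 37 °C, 5% CO2. After 24 h, two plates per line TCA-fixed as time-zero reference. Compound added, then 48 h further incubation at 37 °C. Cold TCA fixation, 0.4% w/v sulforhodamine B in 1% acetic acid for 10 min, acetic acid washes, dye solubilized in 10 mM Trizma base, absorbance 515 nm. IC50 is 50% absorbance reduction versus untreated cells.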
In general terms: In SRB staining, fixed cells bind dye roughly in proportion to their protein.

Assay [2] is described as follows: Antiinflammatory activity in human neutrophils assessed as inhibition of FMLP/CB-induced elastase release using Meo-Suc-Ala-Ala-Pro-Val-p-nitroanilide as substrate incubated for 5 mins prior to FMLP/CB-challenge by spectrophotometry. The conditions noted are these: Neutrophil. The method, boiled down: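 Human neutrophils isolated by dextran sedimentation and Ficoll centrifugation before elastase release measurement.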

Assay [3] can be described thus: Antiinflammatory activity in human neutrophils assessed as inhibition of FMLP/CB-induced superoxide-anion generation incubated for 5 mins prior to FMLP/CB-challenge measured after 10 mins by spectrophotometry. As to conditions: Neutrophil. The method, boiled down: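 Human neutrophils isolated by dextran sedimentation and Ficoll centrifugation. Superoxide anion measured as superoxide dismutase-inhibitable reduction of ferricytochrome c.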

Regarding `C=C(C)[C@@H]1CCC2=C[C@]3(C(C)C)CC[C@]2(OO3)[C@@]1(C)CCC(=O)O` (relative stereo), the figures for the IC50 in assay [1], in assay [2] and in assay [3] were over 10 µg/mL, 4.66 µg/mL (≈ 13.9 µM) and 3.14 µg/mL (≈ 9.39 µM), respectively.
Regarding `C=C(C)[C@@H]1CCC2=C[C@](O)(C(C)C)CC[C@@]23OC(=O)CC[C@@]13C` (relative stereo), the 50% inhibitory concentration (IC50) in assay [2] and in assay [3] was over 10 µg/mL each time.
In the case of `COc1ccc(-c2oc3cc(OC)c(OC)c(O)c3c(=O)c2OC)cc1OC` [ARTEMETIN], the half-maximal inhibitory concentration (IC50) in assay [2] and in assay [3] was over 10 µg/mL in each case.
For `CC(C)c1ccc2c(c1)CC[C@@H](C(C)(C)O)[C@]2(C)CCC(=O)O` (relative stereo), the IC50 in assay [2] and in assay [3] was over 10 µg/mL throughout.
In the case of `C=C1C[C@@H](O)[C@H]2C(C)(C)CCC[C@]2(C)[C@H]1CC/C(C)=C/C(=O)O`, the IC50 in assay [2] and in assay [3] was over 10 µg/mL throughout.
On to `C=C1CC[C@H]2C(C)(C)C(=O)CC[C@]2(C)[C@H]1CC/C(C)=C/C(=O)O`, for which the half-maximal inhibitory concentration (IC50) in assay [1] was over 10 µg/mL; in assay [2], over 10 µg/mL; in assay [3], 9.31 µg/mL (≈ 29.2 µM).
Consider `COc1ccc(-c2oc3cc(OC)c(OC)c(O)c3c(=O)c2OC)cc1`, for which the concentration for half-maximal inhibition (IC50) in assay [2] and in assay [3] was over 10 µg/mL in each case.
For the compound `CC1=CC(=O)[C@H]2C(C)(C)CCC[C@]2(C)[C@H]1CC/C(C)=C/C(=O)O` [CALLILONGISIN D], the IC50 in assay [1] was over 10 µg/mL; in assay [2] it was over 10 µg/mL; in assay [3], 5.09 µg/mL (≈ 16 µM).
On to `C[C@H]1[C@H](C)CC[C@]2(C(=O)O)CC[C@]3(C)C(=CC[C@@H]4[C@@]5(C)CC[C@H](O)C(C)(C)[C@@H]5CC[C@]43C)[C@H]12` [URSOLIC ACID], for which the half-maximal inhibitory concentration (IC50) in assay [1] was over 10 µg/mL; in assay [2] it was 5.21 µg/mL (≈ 11.4 µM); in assay [3], 2.79 µg/mL (≈ 6.11 µM).
